# Results as given in ChEMBL document CHEMBL1806473, “Structure-based optimization of click-based histone deacetylase inhibitors” (Eur J Med Chem, 2011).
# How the values were obtained:
# SR [1] = assay: Antiproliferative activity against human SR cells by SRB assay; assay type: functional
# Summary of the method: (§1)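 Cell growth was tested in the NIH in vitro disease-oriented human tumor cell line screen, which NCI ran for these compounds. Compounds were tested at five concentrations (100, 10, 1.0, 0.1 and 0.01 μM), and growth was read by SRB signal. GI50 is the drug concentration that reduces growth of treated cells to half that of control cells during drug incubation.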
# OVCAR-5 [2] = assay: Antiproliferative activity against human OVCAR5 cells by SRB assay; assay type: functional
# Summary of the method: (§2)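 Tested in the NCI in vitro human tumor cell line screen, run by the National Cancer Institute. Each compound was given at five concentrations (100, 10, 1.0, 0.1 and 0.01 μM). GI50 is the drug concentration that reduces growth of treated cells to half that of control cells during drug incubation, judged from the SRB signal.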
# NCI-H460 [3] = assay: Cytotoxicity against human NCI-H460 cells; assay type: cell-based
# UACC-62 = assay: Cytotoxicity against human UACC62 cells; assay type: cell-based
# Summary of the method: (§3)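 Screened by NCI in its in vitro disease-oriented human tumour cell line panel. Compounds tested at five concentrations (100, 10, 1.0, 0.1 and 0.01 μM). Growth read by sulforhodamine B (SRB) signal. GI50 is the concentration reducing growth of treated cells to half that of control cells during the drug incubation.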
# HOP-92 [4] = assay: Cytotoxicity against human HOP92 cells; assay type: cell-based
# HOP-92 [5] = assay: Antiproliferative activity against human HOP92 cells by SRB assay; assay type: functional; summary of the method: as §2
# MDA-MB-468 = assay: Cytotoxicity against human MDA-MB-468 cells; assay type: cell-based
# Summary of the method: (§4)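 Tested in the NCI in vitro disease-oriented human tumour cell line screen, with screening performed by NCI. Growth was read by SRB signal over the drug incubation period at five concentrations: 100, 10, 1.0, 0.1 and 0.01 μM. GI50 is the concentration that reduces growth of treated cells to half that of control cells.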
# SN12C = assay: Antiproliferative activity against human SN12C cells by SRB assay; assay type: functional; summary of the method: as §2
# T47D = assay: Antiproliferative activity against human T47D cells by SRB assay; assay type: functional; summary of the method: as §1
# CCRF-CEM = assay: Antiproliferative activity against human CCRF-CEM cells by SRB assay; assay type: functional; summary of the method: as §2
# OVCAR-5 [6] = assay: Cytotoxicity against human OVCAR5 cells; assay type: cell-based; summary of the method: as §4
# ACHN [7] = assay: Cytotoxicity against human ACHN cells; assay type: cell-based
# K562 [8] = assay: Antiproliferative activity against human K562 cells by SRB assay; assay type: functional; summary of the method: as §2
# BT-549 [9] = assay: Antiproliferative activity against human BT549 cells by SRB assay; assay type: functional; summary of the method: as §2
# NCI/ADR-RES [10] = assay: Antiproliferative activity against human NCI/ADR-RES cells by SRB assay; assay type: functional; summary of the method: as §2
# SW-620 = assay: Cytotoxicity against human SW620 cells; assay type: cell-based; summary of the method: as §3
# HCT-116 [11] = assay: Cytotoxicity against human HCT116 cells; assay type: cell-based; summary of the method: as §4
# PC-3 = assay: Antiproliferative activity against human PC3 cells by SRB assay; assay type: functional; summary of the method: as §2
# SNB-75 [12] = assay: Cytotoxicity against human SNB75 cells; assay type: cell-based; summary of the method: as §3
# BT-549 [13] = assay: Cytotoxicity against human BT549 cells; assay type: cell-based
# [14] = Antiproliferative activity against human Hs 578T cells by SRB assay; assay type: functional; summary of the method: as §2
# RPMI-8226 = assay: Antiproliferative activity against human RPMI8226 cells by SRB assay; assay type: functional; summary of the method: as §2
# K562 [15] = assay: Cytotoxicity against human K562 cells; assay type: cell-based
# IGROV-1 = assay: Cytotoxicity against human IGROV1 cells; assay type: cell-based
# SK-OV-3 = assay: Antiproliferative activity against human SKOV3 cells by SRB assay; assay type: functional; summary of the method: as §2
# SF-539 = assay: Cytotoxicity against human SF539 cells; assay type: cell-based; summary of the method: as §4
# A549 [16] = assay: Antiproliferative activity against human A549 cells by SRB assay; assay type: functional; summary of the method: as §2
# MDA-MB-435 = assay: Cytotoxicity against human MDA-MB-435 cells; assay type: cell-based
# ACHN [17] = assay: Antiproliferative activity against human ACHN cells by SRB assay; assay type: functional; summary of the method: as §2
# OVCAR-3 = assay: Antiproliferative activity against human OVCAR3 cells by SRB assay; assay type: functional; summary of the method: as §2
# RXF 393 = assay: Cytotoxicity against human RXF393 cells; assay type: cell-based; summary of the method: as §4
# NCI-H322M = assay: Cytotoxicity against human NCI-H322M cells; assay type: cell-based
# Malme-3M = assay: Cytotoxicity against human MALME-3M cells; assay type: cell-based; summary of the method: as §4
# U-251 [18] = assay: Antiproliferative activity against human U251 cells by SRB assay; assay type: functional; summary of the method: as §1
# A549 [19] = assay: Cytotoxicity against human A549 cells; assay type: cell-based; summary of the method: as §4
# U-251 [20] = assay: Cytotoxicity against human U251 cells; assay type: cell-based; summary of the method: as §3
# COLO 205 = assay: Cytotoxicity against human COLO205 cells; assay type: cell-based; summary of the method: as §4
# LOX IMVI = assay: Cytotoxicity against human LOXIMVI cells; assay type: cell-based
# HOP-62 = assay: Antiproliferative activity against human HOP62 cells by SRB assay; assay type: functional; summary of the method: as §2
# SF-268 = assay: Antiproliferative activity against human SF268 cells by SRB assay; assay type: functional; summary of the method: as §2
# SF-295 = assay: Cytotoxicity against human SF295 cells; assay type: cell-based; summary of the method: as §4
# DU-145 = assay: Cytotoxicity against human DU145 cells; assay type: cell-based; summary of the method: as §4
# HL-60(TB) = assay: Antiproliferative activity against human HL-60(TB) cells by SRB assay; assay type: functional; summary of the method: as §4
# HCT-116 [21] = assay: Antiproliferative activity against human HCT116 cells by SRB assay; assay type: functional; summary of the method: as §2
# OVCAR-4 = assay: Cytotoxicity against human OVCAR4 cells; assay type: cell-based
# NCI/ADR-RES [22] = assay: Cytotoxicity against human NCI/ADR-RES cells; assay type: cell-based; summary of the method: as §4
# NCI-H226 = assay: Cytotoxicity against human NCI-H226 cells; assay type: cell-based
# NCI-H460 [23] = assay: Antiproliferative activity against human NCI-H460 cells by SRB assay; assay type: functional; summary of the method: as §2
# SK-MEL-5 = assay: Antiproliferative activity against human SK-MEL-5 cells by SRB assay; assay type: functional; summary of the method: as §2
# SNB-75 [24] = assay: Antiproliferative activity against human SNB75 cells by SRB assay; assay type: functional; summary of the method: as §1
# SR [25] = assay: Cytotoxicity against human SR cells; assay type: cell-based; summary of the method: as §3
# UO-31 = assay: Antiproliferative activity against human UO31 cells by SRB assay; assay type: functional; summary of the method: as §1
# MOLT-4 = assay: Cytotoxicity against human MOLT4 cells; assay type: cell-based
# MCF7 = assay: Antiproliferative activity against human MCF7 cells by SRB assay; assay type: functional; summary of the method: as §2
# HT-29 = assay: Antiproliferative activity against human HT-29 cells by SRB assay; assay type: functional; summary of the method: as §2
smiles,measurement,setting,value
O=C(/C=C/c1ccc(CN(CCO)CCc2c[nH]c3ccccc23)cc1)NO [DACINOSTAT],GI50,SR [1],2990 nM
same,GI50,OVCAR-5 [2],260 nM
same,LC50,NCI-H460 [3],> 100000 nM
same,LC50,UACC-62,6390 nM
same,LC50,HOP-92 [4],68200 nM
same,GI50,HOP-92 [5],199 nM
same,LC50,MDA-MB-468,94300 nM
same,GI50,SN12C,1620 nM
same,GI50,T47D,444 nM
same,GI50,CCRF-CEM,251 nM
same,LC50,OVCAR-5 [6],38900 nM
same,LC50,ACHN [7],94300 nM
same,GI50,K562 [8],550 nM
same,GI50,BT-549 [9],3920 nM
same,GI50,NCI/ADR-RES [10],180 nM
same,LC50,SW-620,81300 nM
same,LC50,HCT-116 [11],51200 nM
same,GI50,PC-3,1300 nM
same,LC50,SNB-75 [12],> 100000 nM
same,LC50,BT-549 [13],85600 nM
same,GI50,[14],619 nM
same,GI50,RPMI-8226,523 nM
same,LC50,K562 [15],> 100000 nM
same,LC50,IGROV-1,48900 nM
same,GI50,SK-OV-3,524 nM
same,LC50,SF-539,57100 nM
same,GI50,A549 [16],1090 nM
same,LC50,MDA-MB-435,28800 nM
same,GI50,ACHN [17],1100 nM
same,GI50,OVCAR-3,1110 nM
same,LC50,RXF 393,15300 nM
same,LC50,NCI-H322M,> 100000 nM
same,LC50,Malme-3M,82000 nM
same,GI50,U-251 [18],773 nM
same,LC50,A549 [19],94600 nM
same,LC50,U-251 [20],5820 nM
same,LC50,COLO 205,50400 nM
same,LC50,LOX IMVI,6040 nM
same,GI50,HOP-62,502 nM
same,GI50,SF-268,1530 nM
same,LC50,SF-295,6910 nM
same,LC50,DU-145,> 100000 nM
same,GI50,HL-60(TB),249 nM
same,GI50,HCT-116 [21],347 nM
same,LC50,OVCAR-4,> 100000 nM
same,LC50,NCI/ADR-RES [22],> 100000 nM
same,LC50,NCI-H226,20000 nM
same,GI50,NCI-H460 [23],700 nM
same,GI50,SK-MEL-5,271 nM
same,GI50,SNB-75 [24],318 nM
same,LC50,SR [25],> 100000 nM
same,GI50,UO-31,1120 nM
same,LC50,MOLT-4,86900 nM
same,GI50,MCF7,730 nM
same,GI50,HT-29,566 nM
